Here are results for 23 compounds from ChEMBL document CHEMBL4312032, “Design and synthesis of α-phenoxy-N-sulfonylphenyl acetamides as Trypanosoma brucei Leucyl-tRNA synthetase inhibitors” (Eur J Med Chem, 2020).

Each structure is given as a SMILES string. Activity calls are given as the source filed them. No cut-off for these calls is given here.

Test [1] in a line: Inhibition of Trypanosoma brucei LeuRS expressed in Escherichia coli BL21 (DE3)-RIPL cells assessed as decrease in [14C]-Leucine tRNA synthesis incubated for 20 mins in presence of [14C]leucine followed by incubation with ATP for 15 mins by liquid scintillation counting method. The method, boiled down: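 T. brucei LeuRS was expressed in E. coli BL21(DE3)-RIPL. Reactions held 50 mM HEPES-KOH pH 7.8, 5 mM MgCl₂, 45 mM KCl, 1 mM DTT, 0.02% BSA, 0.4 mg/mL tRNA and [¹⁴C]leucine. They were preincubated 20 min at 37 °C without ATP, then run 15 min after adding 4 mM ATP. Three aliquots were spotted on filter paper and averaged for IC50.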

The test system of a further test is Trypanosoma brucei. Briefly: Potency index, ratio of IC50 of 2-(4-bromo-2-chlorophenoxy)-N-(4-sulfamoylphenylcarbamothioyl)acetamide to IC50 of compound for inhibition of Trypanosoma brucei LeuRS expressed in Escherichia coli BL21 (DE3)-RIPL cells in presence of [14C]leucine incubated for 20 mins followed by incubation with ATP for 15 mins by liquid scintillation counting method.

In test [2] the test system is Trypanosoma brucei brucei. The experiment in a line: Antitrypanosomal activity against bloodstream form of Trypanosoma brucei brucei 221 assessed as parasite growth inhibition incubated for 72 hrs by resazurin staining based assay. As to conditions: Trypanosoma brucei, 221, 72 h. Format: functional, organism-based. The method, boiled down: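 Bloodstream-form T. b. brucei 221 kept in log phase in HMI-11 at 37 °C, 5% CO2, and seeded from a 2×10⁵/mL (2-fold) suspension. Compounds were serially diluted in DMSO and tested in triplicate for 72 h. Resazurin was then added for 5 h more. Fluorescence was read at ex 544/em 590 nm.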
On the technique in general: Alamar Blue is a resazurin reagent that responds to reducing activity.

Test [3] deals with Trypanosoma brucei brucei. The experiment in a line: Antitrypanosomal activity against bloodstream form of Trypanosoma brucei brucei 221 assessed as parasite growth inhibition at 22 uM incubated for 72 hrs by resazurin staining based assay. Format: functional, organism-based.

Broadly, the IC50 is the concentration needed to halve the response being measured. With `N[C@@H](Cc1ccccc1)C(=O)NS(=O)(=O)c1ccc(NC(=O)COc2ccc(Br)cc2Cl)cc1`, the IC50 in test [1] is over 1000 µM.
`CC(C)C[C@H](N)C(=O)NS(=O)(=O)c1ccc(NC(=O)COc2ccc(Br)cc2Cl)cc1`: the IC50 in test [1] was determined as 38.4 µM. Besides, the Ratio IC50 in the test on Trypanosoma brucei was 5.
In the case of `CC(C)(C)OC(=O)N[C@@H](CCC(=O)OCc1ccccc1)C(=O)NS(=O)(=O)c1ccc(NC(=O)COc2ccc(Br)cc2Cl)cc1`, the IC50 in test [1] was found to be 98 µM.
Still for that read-out and setting: then `O=C(COc1ccc(Br)cc1Cl)Nc1ccc(S(=O)(=O)NC(=O)c2ccco2)cc1`, with 251 µM; and `CCOC(=O)CC[C@H](N)C(=O)NS(=O)(=O)c1ccc(NC(=O)COc2ccc(Br)cc2Cl)cc1`, with over 1000 µM.
Still for that read-out and setting: then `CC[C@H](C)[C@H](N)C(=O)NS(=O)(=O)c1ccc(NC(=O)COc2ccc(Br)cc2Cl)cc1`, with over 1000 µM; and `CC[C@H](C)[C@H](NC(=O)OC(C)(C)C)C(=O)NS(=O)(=O)c1ccc(NC(=O)COc2ccc(Br)cc2Cl)cc1`, with 346 µM.
For the compound `CC(C)C[C@H](N)C(=O)NS(=O)(=O)c1cccc(NC(=O)COc2cccc(-c3ccccc3)c2)c1`, the concentration for half-maximal inhibition (IC50) in test [1] turned out to be 0.7 µM. In the test on Trypanosoma brucei, the Ratio IC50 was found to be 250.
As to `CC(C)C[C@H](N)C(=O)NS(=O)(=O)c1cccc(NC(=O)COc2ccccc2)c1`, the IC50 in test [1] stood at 5.51 µM.
Regarding `N[C@@H](CCC(=O)O)C(=O)NS(=O)(=O)c1ccc(NC(=O)COc2ccc(Br)cc2Cl)cc1`, the IC50 in test [1] is 428 µM.
On to `COc1cccc(OCC(=O)Nc2cccc(S(=O)(=O)NC(=O)[C@@H](N)CC(C)C)c2)c1`, for which, in test [1], the IC50 amounted to 2.68 µM.
In the case of `CC(C)C[C@H](N)C(=O)NS(=O)(=O)c1cccc(NC(=O)COc2ccc(-c3ccccc3)cc2)c1`, the IC50 in test [1] is 7.28 µM; in test [2], 33.3 µM. Also, the inhibition result in test [3] is “Active”.
As to `O=C(COc1ccc(Br)cc1Cl)Nc1ccc(S(=O)(=O)NC(=O)[C@H](Cc2ccccc2)NC(=O)OCc2ccccc2)cc1`, in test [1], the half-inhibitory concentration (IC50) worked out at 116 µM.
With `NS(=O)(=O)c1ccc(NC(=O)COc2ccc(Br)cc2Cl)cc1`, the IC50 in test [1] was determined as 191 µM.
For the compound `CC(C)C[C@H](NC(=O)OC(C)(C)C)C(=O)NS(=O)(=O)c1ccc(NC(=O)COc2ccc(Br)cc2Cl)cc1`, the IC50 in test [1] was determined as 404 µM.
For `CC(C)C[C@H](N)C(=O)NS(=O)(=O)c1cccc(NC(=O)COc2ccc([N+](=O)[O-])cc2)c1`, the IC50 in test [1] is 6.81 µM.
Take `NS(=O)(=O)c1ccc(NC(=S)NC(=O)COc2ccc(Br)cc2Cl)cc1`: the IC50 in test [1] worked out at 174 µM.
`CC(C)(C)OC(=O)N[C@@H](Cc1ccccc1)C(=O)NS(=O)(=O)c1ccc(NC(=O)COc2ccc(Br)cc2Cl)cc1`: the IC50 in test [1] was determined as 281 µM.
For the compound `COc1ccc(OCC(=O)Nc2cccc(S(=O)(=O)NC(=O)[C@@H](N)CC(C)C)c2)cc1`, the IC50 in test [1] was 3.58 µM.
Take `CC(C)(C)OC(=O)N[C@@H](CCC(N)=O)C(=O)NS(=O)(=O)c1ccc(NC(=O)COc2ccc(Br)cc2Cl)cc1`: the IC50 in test [1] worked out at 685 µM.
Take `NC(=O)CC[C@H](N)C(=O)NS(=O)(=O)c1ccc(NC(=O)COc2ccc(Br)cc2Cl)cc1`: the IC50 in test [1] turned out to be 285 µM.
In the case of `CC(C)C[C@H](NC(=O)OCc1ccccc1)C(=O)NS(=O)(=O)c1ccc(NC(=O)COc2ccc(Br)cc2Cl)cc1`, the IC50 in test [1] stood at 110 µM.
Turning to `CC(C)C[C@H](N)C(=O)NS(=O)(=O)c1cccc(NC(=O)COc2ccccc2Cl)c1`, in test [1], the IC50 came to 5.69 µM.
